This is an account of results in ChEMBL document CHEMBL2062496, “Identification of a sirtuin 3 inhibitor that displays selectivity over sirtuin 1 and 2” (Eur J Med Chem, 2012).

For one test, the system named is SK-MEL-28. The experiment in a line: Increase in superoxide level in human SK-MEL-28 cells maintained in medium containing GF and glucose at 100 uM after 24 hrs by DHE-based fluorescence ssay. The test is classed as functional, cell-based. An outline of the steps:
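Cells (SK-MEL-28) were kept 24 h in growth medium (DMEM + 10% serum) with or without 100 µM compound; antimycin was the positive control. They were labelled at 37 °C with DHE (10 µmol/L, 1% DMSO) in Locke's containing 5 mmol/L pyruvate for 40 min, stopped on ice and trypsinized. Flow-cytometric MFI of 10,000 cells, corrected for unlabelled autofluorescence; 3–4 separate experiments.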

For a further test, the system named is TK-10. The experiment in a line: Growth inhibition of human TK10 cells assessed as cell growth at 10 uM after 48 hrs by MTT assay; values are per cent of control. The settings on record: TK-10, 48 h.
For a further test, the system named is NCI-H226. The experiment in a line: Growth of human NCI-H226 cells assessed as cell growth at 10 uM after 48 hrs by MTT assay. The settings on record: NCI-H226, 48 h. On the technique in general: Formazan colour is commonly taken as a measure of viable cells.
In test [1] the target is T1, NAD-dependent protein deacetylase sirtuin-2 (Homo sapiens) (UniProt Q8IXJ6).
T1 sequence (whole entry): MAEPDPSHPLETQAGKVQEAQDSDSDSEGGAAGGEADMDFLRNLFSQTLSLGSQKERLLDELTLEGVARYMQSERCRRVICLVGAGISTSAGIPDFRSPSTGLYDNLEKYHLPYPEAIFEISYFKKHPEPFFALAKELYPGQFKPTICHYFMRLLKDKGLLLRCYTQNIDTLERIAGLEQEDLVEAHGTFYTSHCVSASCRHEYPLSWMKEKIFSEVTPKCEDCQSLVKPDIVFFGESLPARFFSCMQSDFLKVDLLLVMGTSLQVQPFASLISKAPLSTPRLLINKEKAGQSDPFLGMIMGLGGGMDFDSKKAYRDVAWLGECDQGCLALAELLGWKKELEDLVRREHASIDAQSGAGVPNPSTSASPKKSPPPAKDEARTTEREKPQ
The experiment in a line: Inhibition of human SIRT2 assessed as enzyme activity using Fluor-de-Lys as substrate at 1 mM by fluorometry. Set-up: scale not given: the % may be the effect or the level left. Summed up: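 Commercial Fluor-de-Lys kit, substrate human p53 379–382 peptide (Arg-His-Lys-Lys(Ac)). Human Sirt1 or Sirt2 was incubated with substrate, NAD+ and compound at 1 mM, also tested at 100 µM. Fluorescence scales with Lys382 deacetylation. Activity is expressed relative to control, mean ± S.E.M. of 3–4 replicates.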

The subject of a further test is HL-60(TB). The experiment in a line: Growth inhibition of human HL-60(TB) cells assessed as cell growth at 10 uM after 48 hrs by MTT assay. The test is classed as functional. The settings on record: HL-60, 48 h, read-out: GI.
In another test the test system is SNB-19. The experiment in a line: Growth inhibition of human SNB19 cells assessed as cell growth at 10 uM after 48 hrs by MTT assay; values are per cent of control. The settings on record: SNB-19, 48 h.
The subject of another test is OVCAR-5. The experiment in a line: Growth inhibition of human OVCAR5 cells assessed as cell growth at 10 uM after 48 hrs by MTT assay; values are per cent of control. The settings on record: OVCAR-5, 48 h.
In another test the test system is SF-539. The experiment in a line: Growth inhibition of human SF539 cells assessed as cell growth at 10 uM after 48 hrs by MTT assay; values are per cent of control. The conditions noted are these: SF-539, 48 h.
A further test has as its system LOX IMVI. Nature of the test: Growth inhibition of human LOXIMVI cells assessed as cell growth at 10 uM after 48 hrs by MTT assay; values are per cent of control.
The next test has as its system DU-145. Nature of the test: Growth inhibition of human DU145 cells assessed as cell growth at 10 uM after 48 hrs by MTT assay; values are per cent of control. The settings on record: DU-145, 48 h.
A further test relates to CAKI-1. The experiment in a line: Growth inhibition of human Caki1 cells assessed as cell growth at 10 uM after 48 hrs by MTT assay; values are per cent of control. The settings on record: CAKI-1, 48 h.
For a further test, the system named is MCF7. The experiment in a line: Growth inhibition of human MCF7 cells assessed as cell growth at 10 uM after 48 hrs by MTT assay; values are per cent of control. The conditions noted are these: MCF7, 48 h.
The next test relates to K562. Nature of the test: Growth inhibition of human K562 cells assessed as cell growth at 10 uM after 48 hrs by MTT assay; values are per cent of control. The conditions noted are these: K562, 48 h.
In the next test the test system is PC-3. Nature of the test: Growth inhibition of human PC3 cells assessed as cell growth at 10 uM after 48 hrs by MTT assay; values are per cent of control. The conditions noted are these: PC-3, 48 h.
In another test the test system is OVCAR-8. Nature of the test: Growth inhibition of human OVCAR8 cells assessed as cell growth at 10 uM after 48 hrs by MTT assay; values are per cent of control. The conditions noted are these: OVCAR-8, 48 h.
Another test has as its system M14. Nature of the test: Growth inhibition of human M14 cells assessed as cell growth at 10 uM after 48 hrs by MTT assay; values are per cent of control. The settings on record: M14, 48 h.
In another test the test system is CCRF-CEM. Nature of the test: Growth of human CCRF-CEM cells assessed as cell growth at 10 uM after 48 hrs by MTT assay.
The subject of the next test is SK-MEL-5. The experiment in a line: Growth inhibition of human SK-MEL-5 cells assessed as cell growth at 10 uM after 48 hrs by MTT assay; values are per cent of control. The settings on record: SK-MEL-5, 48 h.

The structures appear in SMILES notation. The source made the active and inactive calls. No cut-off for these calls is given here.

With `c1cncc(-c2cnn[nH]2)c1`, the result in the test with SK-MEL-28 was Active. Also, the growth, % of control at 10 µM in the test on TK-10 came out at 103%; in the test on NCI-H226, 80.6%; in the test with SNB-19, 102%; with OVCAR-5, 100%; in the test on SF-539 it was 106%; in the test with LOX IMVI it was 102%. In addition, the growth, % of control at 10 µM in the test with DU-145 stood at 96.3%; in the test on CAKI-1, 95.1%; in the test with MCF7, 117%; in the test on K562 it was 75.2%; in the test on PC-3, 88.5%; in the test with OVCAR-8, 49.8%. The growth, % of control at 10 µM in the test with M14 worked out at 72.5%; in the test on CCRF-CEM, 24.8%; with SK-MEL-5, 103%. For the same compound, the Activity in test [1] was 92%. The inhibition of growth at 10 µM in the test on HL-60(TB) was determined as 92.9%.
